Results: ChEMBL document CHEMBL4732214, “Highly Selective Y Receptor Antagonist Binds in an Allosteric Binding Pocket” (J Med Chem, 2021)
Values belong to the compound of their own block, whether it stands above or below them. Active and inactive are the calls of the source. The rule behind the calls is not given here.

Tests used:
[1] = molecular target: T1, Neuropeptide Y receptor type 4 (Homo sapiens, UniProt P50391); assay: Allosteric antagonist activity at […]-tagged human NPY4R expressed in COS7 cells co-expressing Gqi5-alpha assessed as inhibition of PP-induced Ca2+ flux by Fluo-2 AM dye based fluorescent assay relative to control; assay type: functional, cell-based
T1 sequence (P50391 whole entry): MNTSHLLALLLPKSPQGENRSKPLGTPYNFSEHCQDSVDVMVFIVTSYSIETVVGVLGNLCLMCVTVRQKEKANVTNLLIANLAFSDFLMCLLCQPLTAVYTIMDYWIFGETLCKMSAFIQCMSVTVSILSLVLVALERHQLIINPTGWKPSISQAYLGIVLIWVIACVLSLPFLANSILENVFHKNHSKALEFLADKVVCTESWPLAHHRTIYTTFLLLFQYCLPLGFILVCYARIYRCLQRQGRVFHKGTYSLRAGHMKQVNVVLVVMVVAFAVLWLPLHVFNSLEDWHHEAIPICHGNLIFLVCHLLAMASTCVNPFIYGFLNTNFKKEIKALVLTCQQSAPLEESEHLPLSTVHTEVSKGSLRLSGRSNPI

COS7 [2] = assay: Allosteric antagonist activity at human NPY4R chimera containing NPY1R transmembrane helix 2 expressed in COS7 cells co-expressing Gqi5-alpha assessed as inhibition of PP-induced Ca2+ flux at 15 uM by Fluo-2 AM dye based fluorescent assay; assay type: cell-based
How it was run: (§1)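 Y4R/Y1R chimeras carrying Y1R TM1, TM2 or ECL2 segments, C-terminal eYFP, transiently cotransfected with Δ6Gαqi4myr in COS7 cells. Fluo2-AM Ca²⁺ flux. 15 μM antagonist or DMSO added, followed by PP. Reduction in PP response given relative to DMSO control, normalized to 1 μM PP.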

[3] = molecular target: T1, Neuropeptide Y receptor type 4; assay: Inhibition of 10 nM PP-induced receptor internalization of eYFP-tagged human NPY4R expressed in HEK293 cells at 30 uM after 30 mins by fluorescence microscopy; assay type: cell-based; conditions: filed as allosteric antagonist
How it was run: (§2)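 HEK293 cells stably expressing Y4R-eYFP, nuclei stained with Hoechst. Cells given 30 μM compound or DMSO in OptiMEM, then 10 or 100 nM PP (or medium) for 30 min at 37 °C. eYFP imaged at a fixed 400 ms exposure. Cell-surface fluorescence quantified as pixel intensity, normalized to unstimulated DMSO control.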

COS7 [4] = assay: Allosteric antagonist activity at human NPY4R chimera containing NPY1R transmembrane helix 1 expressed in COS7 cells co-expressing Gqi5-alpha assessed as inhibition of PP-induced Ca2+ flux at 15 uM by Fluo-2 AM dye based fluorescent assay; assay type: cell-based; how it was run: as §1
[5] = molecular target: T2, Neuropeptide Y receptor type 5 (Homo sapiens) (UniProt Q15761); assay: Allosteric antagonist activity at […]-tagged human NPY5R expressed in COS7 cells co-expressing Gqi5-alpha assessed as inhibition of NPY-induced Ca2+ flux at 30 uM by Fluo-2 AM dye based fluorescent assay; assay type: functional, cell-based
T2 sequence (whole entry): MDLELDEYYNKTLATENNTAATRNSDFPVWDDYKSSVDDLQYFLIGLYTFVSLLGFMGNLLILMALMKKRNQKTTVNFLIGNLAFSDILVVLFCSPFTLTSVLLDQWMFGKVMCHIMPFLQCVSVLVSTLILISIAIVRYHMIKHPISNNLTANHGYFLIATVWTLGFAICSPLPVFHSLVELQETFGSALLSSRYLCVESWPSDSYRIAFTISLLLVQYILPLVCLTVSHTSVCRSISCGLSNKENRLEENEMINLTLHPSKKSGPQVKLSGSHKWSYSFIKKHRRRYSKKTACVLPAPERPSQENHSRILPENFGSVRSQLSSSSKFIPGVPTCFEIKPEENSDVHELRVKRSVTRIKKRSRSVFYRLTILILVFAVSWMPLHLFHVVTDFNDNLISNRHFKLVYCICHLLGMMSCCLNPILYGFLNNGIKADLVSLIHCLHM
How it was run: (§3)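 Stable COS7 lines expressing Y1R-, Y2R- or Y5R-eYFP plus chimeric Δ6Gαqi4myr, loaded with 2.4 μM Fluo2-AM in HBSS/20 mM HEPES/2.5 mM probenecid pH 7.4. After 20 s baseline, DMSO or 30 μM compound added, NPY added 110 s later, 140 s run. Read at ex 485/em 525 nm. Signal taken as x-fold over basal, normalized to 1 μM NPY maximum. N ≥ 3.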

[6] = molecular target: T1, Neuropeptide Y receptor type 4; assay: Allosteric antagonist activity at human NPY4R expressed in HEK293 cells assessed as reduction in PP-induced arrestin-3 recruitment at 30 uM measured after 30 mins by BRET assay; assay type: cell-based; conditions: filed as allosteric antagonist
How it was run: (§4)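 BRET in HEK293 cells transiently expressing Y4R-Rluc8 and venus-arr3. Pretreated with 30 μM compound or DMSO, then read continuously for 30 min after 100 nM PP. Fluorescence/luminescence ratio, unstimulated control subtracted to give netBRET. Rate constant k from a one-phase association fit. N ≥ 4, unpaired t-test.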

[7] = molecular target: T3, Neuropeptide Y receptor type 1 (Homo sapiens) (UniProt P25929); assay: Allosteric antagonist activity at […]-tagged human NPY1R expressed in COS7 cells co-expressing Gqi5-alpha assessed as inhibition of NPY-induced Ca2+ flux at 30 uM by Fluo-2 AM dye based fluorescent assay; assay type: functional, cell-based; how it was run: as §3
T3 sequence (whole entry): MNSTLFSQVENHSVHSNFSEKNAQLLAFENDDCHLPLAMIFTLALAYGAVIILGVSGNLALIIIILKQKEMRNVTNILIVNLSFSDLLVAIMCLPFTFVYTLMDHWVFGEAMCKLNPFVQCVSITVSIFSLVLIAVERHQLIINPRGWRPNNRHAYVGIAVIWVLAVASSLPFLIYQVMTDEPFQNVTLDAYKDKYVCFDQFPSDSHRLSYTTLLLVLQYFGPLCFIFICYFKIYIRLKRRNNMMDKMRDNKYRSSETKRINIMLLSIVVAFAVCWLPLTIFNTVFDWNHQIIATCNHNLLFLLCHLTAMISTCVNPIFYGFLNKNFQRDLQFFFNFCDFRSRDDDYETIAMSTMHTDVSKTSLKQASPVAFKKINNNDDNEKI

[8] = molecular target: T1, Neuropeptide Y receptor type 4; assay: Displacement of [125I]-PP from human NPY4R expressed in HEK293 cell membranes assessed as remaining radioligand binding incubated for 5 hrs using 60 pM [125I]-PP by microBeta scintillation counting assay; conditions: Cell membrane, filed as allosteric antagonist
How it was run: (§5)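 Membranes from stable HEK293 Y4R-eYFP cells, 0.3 μg in HEPES buffer (25 mM HEPES, […], 1 mM MgCl2, Pefabloc, pH 7.4) with DMSO or compound. Incubated with 60 or 180 pM human ¹²⁵I-PP for 5 h at room temperature. Nonspecific binding set with 1 μM PP. Bound ligand collected on PEI-soaked GF/C filters and counted by scintillation.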

[9] = molecular target: T1, Neuropeptide Y receptor type 4; assay: Inhibition of 100 nM PP-induced receptor internalization of eYFP-tagged human NPY4R expressed in HEK293 cells at 30 uM after 30 mins by fluorescence microscopy; assay type: cell-based; conditions: filed as allosteric antagonist; how it was run: as §2
[10] = molecular target: T1, Neuropeptide Y receptor type 4; assay: Displacement of [125I]-PP from human NPY4R expressed in HEK293 cell membranes incubated for 5 hrs by microBeta scintillation counting assay; conditions: Cell membrane, filed as allosteric antagonist; how it was run: as §5
[11] = molecular target: T4, Neuropeptide Y receptor type 2 (Homo sapiens) (UniProt P49146); assay: Allosteric antagonist activity at […]-tagged human NPY2R expressed in COS7 cells co-expressing Gqi5-alpha assessed as inhibition of NPY-induced Ca2+ flux at 30 uM by Fluo-2 AM dye based fluorescent assay; assay type: functional, cell-based; how it was run: as §3
T4 sequence (whole entry): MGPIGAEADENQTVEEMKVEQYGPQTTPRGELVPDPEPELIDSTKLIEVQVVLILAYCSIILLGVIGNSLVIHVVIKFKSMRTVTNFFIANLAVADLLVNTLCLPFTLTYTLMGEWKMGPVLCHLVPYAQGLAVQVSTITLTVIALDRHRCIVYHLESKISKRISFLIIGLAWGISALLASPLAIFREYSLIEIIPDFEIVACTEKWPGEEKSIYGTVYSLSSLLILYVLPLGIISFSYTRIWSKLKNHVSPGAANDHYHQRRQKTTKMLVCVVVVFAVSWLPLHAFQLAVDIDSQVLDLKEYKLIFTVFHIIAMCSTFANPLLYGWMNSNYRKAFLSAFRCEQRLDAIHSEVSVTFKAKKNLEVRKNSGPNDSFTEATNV

[12] = molecular target: T1, Neuropeptide Y receptor type 4; assay: Displacement of [125I]-PP from human NPY4R expressed in HEK293 cell membranes assessed as remaining radioligand binding incubated for 5 hrs using 180 pM [125I]-PP by microBeta scintillation counting assay; conditions: Cell membrane; how it was run: as §5
COS7 [13] = assay: Allosteric antagonist activity at human NPY4R chimera containing NPY1R extracellular loop 2 expressed in COS7 cells co-expressing Gqi5-alpha assessed as inhibition of PP-induced Ca2+ flux at 15 uM by Fluo-2 AM dye based fluorescent assay; assay type: cell-based; how it was run: as §1
[14] = molecular target: T1, Neuropeptide Y receptor type 4; assay: Inhibition of receptor internalization of eYFP-tagged human NPY4R expressed in HEK293 cells at 30 uM after 30 mins by fluorescence microscopy; assay type: cell-based; how it was run: as §2
[15] = molecular target: T1, Neuropeptide Y receptor type 4; assay: Allosteric antagonist activity at human NPY4R expressed in HEK293 cells assessed as reduction in rate of PP-induced arrestin-3 recruitment at 30 uM measured after 30 mins by BRET assay; assay type: cell-based; conditions: filed as allosteric antagonist; how it was run: as §4
[16] = molecular target: T5, Neuropeptide Y receptor type 2 (Mus musculus) (UniProt P97295); assay: Allosteric antagonist activity at NPY2R in mouse descending colon mucosa assessed as reduction in PYY-induced ion transport at 30 uM by electrophysiology
T5 sequence (whole entry): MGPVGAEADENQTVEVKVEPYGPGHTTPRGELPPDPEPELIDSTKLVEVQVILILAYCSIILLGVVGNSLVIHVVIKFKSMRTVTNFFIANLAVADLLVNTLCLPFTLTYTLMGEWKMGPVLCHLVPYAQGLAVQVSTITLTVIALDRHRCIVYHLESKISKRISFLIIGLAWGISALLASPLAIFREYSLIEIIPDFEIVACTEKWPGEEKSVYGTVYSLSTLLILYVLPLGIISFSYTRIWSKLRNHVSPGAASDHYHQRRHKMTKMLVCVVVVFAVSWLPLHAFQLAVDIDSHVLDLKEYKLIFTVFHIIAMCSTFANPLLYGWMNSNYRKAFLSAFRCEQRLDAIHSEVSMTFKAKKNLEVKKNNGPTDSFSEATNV

[17] = molecular target: T5, Neuropeptide Y receptor type 2 (Mus musculus); assay: Allosteric antagonist activity at NPY2R in mouse descending colon mucosa assessed as reduction in PYY-induced ion transport at 0.3 to 30 uM by electrophysiology; conditions: dose 0.3-30 µM
[18] = molecular target: T6, Neuropeptide Y receptor type 1 (Mus musculus) (UniProt Q04573); assay: Allosteric antagonist activity at NPY1R in mouse descending colon mucosa assessed as reduction in PYY-induced ion transport at 30 uM by electrophysiology
T6 sequence (whole entry): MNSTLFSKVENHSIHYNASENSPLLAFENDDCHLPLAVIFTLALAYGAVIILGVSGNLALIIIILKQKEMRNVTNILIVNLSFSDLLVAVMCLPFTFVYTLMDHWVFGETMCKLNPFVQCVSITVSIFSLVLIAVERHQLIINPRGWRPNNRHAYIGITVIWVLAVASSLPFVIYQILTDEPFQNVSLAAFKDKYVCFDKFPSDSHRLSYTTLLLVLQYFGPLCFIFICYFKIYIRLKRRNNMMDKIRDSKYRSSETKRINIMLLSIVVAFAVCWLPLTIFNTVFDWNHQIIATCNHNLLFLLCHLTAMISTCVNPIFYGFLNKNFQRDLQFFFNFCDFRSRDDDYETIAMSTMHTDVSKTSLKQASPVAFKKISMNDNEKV

[19] = molecular target: T6, Neuropeptide Y receptor type 1 (Mus musculus); assay: Allosteric antagonist activity at NPY1R in mouse descending colon mucosa assessed as reduction in PYY-induced ion transport at 0.3 to 30 uM by electrophysiology; conditions: dose 0.3-30 µM

- IC50 ([1]; read-out: IC50): 4 µM
- inhibition [3]: Active
- inhibition [5]: inactive
- inhibition [6]: Active
- inhibition [7]: inactive
- Activity [8]: 15%
- inhibition [9]: Active
- inhibition [10]: Dose-dependent effect
- inhibition [11]: inactive
- inhibition [12]: inactive
- inhibition [14]: inactive
- inhibition [15]: Active
SMILES: CS(=O)(=O)N1CCCCC1C(=O)Nc1nc2cc3c(cc2s1)OCCO3 (racemic)
- inhibition (COS7 [2]): inactive
- inhibition (COS7 [4]): inactive
- inhibition (COS7 [13]): inactive

- pIC50 [1]: inactive
- IC50 ([1]; cos7): Not Active
- inhibition [16]: inactive
- inhibition [17]: inactive
- inhibition [18]: inactive
- inhibition [19]: inactive
SMILES: CS(=O)(=O)N1CCCC[C@@H]1C(=O)Nc1nc2cc3c(cc2s1)OCCO3
